Assay results taken from ChEMBL document CHEMBL2417461, “Spectroscopic, computational modeling and cytotoxicity of a series of meso-phenyl and meso-thienyl-BODIPYs” (Bioorg Med Chem, 2013).

Assays:
[1] = Ratio of IC50 for dark toxicity in human Hep2 cells to IC50 for phototoxicity in human Hep2 cells; type: cell-based; details: HEp-2 cells, read-out: Ratio IC50
HEp-2 = assay: Phototoxicity in human Hep2 cells incubated for 24 hrs followed by 1.5 J/cm'2 light irradiation for 20 mins measured after 24 hrs by Cell Titre Blue assay; type: functional, cell-based; details: HEp-2, light or radiation study
Procedure, shortened: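 HEp2 cells given 3.125–200 μM compound for 24 h at 37 °C, then washed and refed. Irradiated on ice for 20 min with a 100 W halogen lamp through a 610 nm long-pass filter and a water IR filter, about 1.5 J/cm². After 24 h more, 20% Cell Titer Blue for 4 h, read at 570/615 nm. IC50 from dose–response curves.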

[2] = Dark toxicity in human Hep2 cells after 24 hrs by Cell Titre Blue assay; type: cell-based; details: HEp-2 cells
Procedure, shortened: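 HEp2 cells seeded 15,000/well. Compound at 12.5–400 μM (vehicle DMSO/Cremophor EL) for 24 h at 37 °C in the dark, five replicates per concentration. Washed, then 20% Cell Titer Blue for 4 h. Fluorescence read at 570/615 nm as % viable cells, IC50 taken from dose–response curves.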

[3] = Induction of singlet oxygen generation assessed as decrease in DPBF absorbance at 5 uM followed by 71 W light irradiation for 1 hr by spectrophotometry; type: physicochemical
Procedure, shortened: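 Compound at 5 μM with 50 μM DPBF in DMSO, 2 mL, irradiated 1 h with a 71 W source through a 500 nm long-pass filter. DPBF absorbance at 410 nm sampled every 15 min. Rate of absorbance decrease referenced to methylene blue at equal concentration.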

[4] = Cellular uptake in human Hep2 cell mitochondria at 10 uM after 24 hrs by micro plate reader analysis; type: ADME; details: hep-2, 24 h
Procedure, shortened: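 HEp2 cells (DMEM:AMEM 50:50, 10% FBS) seeded 15,000/well, grown overnight, then given 10 μM compound in medium with 5% FBS for 0–24 h. Washed with PBS, lysed in 0.25% Triton X-100. Compound fluorescence read at 355/520 nm against standard curve, cell number by CyQuant at 485/520 nm. Uptake given per cell.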

| Compound | selectivity ratio [1] | IC50 (HEp-2) [µM] | IC50 at 24 h [2] [µM] | Activity [3] | Drug uptake [4] |
| --- | --- | --- | --- | --- | --- |
| CC1=C(I)C(C)=[N+]2C1=C(c1ccc(-c3cccs3)s1)c1c(C)c(I)c(C)n1[B-]2(F)F | > 2 | > 200 | > 400 |  |  |
| COc1cc(OC)cc(C2=C3C(C)=C(I)C(C)=[N+]3[B-](F)(F)n3c(C)c(I)c(C)c32)c1 | > 100 | 4 | > 400 | Active | Active |
| CC1=C(I)C(C)=[N+]2C1=C(c1ccc(Br)cc1)c1c(C)c(I)c(C)n1[B-]2(F)F | > 15 | 28 | > 400 |  | Active |
| COC(=O)c1ccc(C2=C3C(C)=CC(C)=[N+]3[B-](F)(F)n3c(C)cc(C)c32)cc1 | > 4 | > 100 | > 400 |  |  |
| CC1=CC(C)=[N+]2C1=C(c1ccc(-c3ccc(Br)s3)s1)c1c(C)cc(C)n1[B-]2(F)F | > 3.5 | 82 | > 300 |  |  |
| CC1=C(I)C(C)=[N+]2C1=C(c1c(F)c(F)c(F)c(F)c1F)c1c(C)c(I)c(C)n1[B-]2(F)F | > 2 | > 200 | > 400 |  |  |
| CC1=C(I)C(C)=[N+]2C1=C(c1ccccc1)c1c(C)c(I)c(C)n1[B-]2(F)F | > 15 | 27 | > 400 | Active | Active |
| CC1=CC(C)=[N+]2C1=C(c1ccc(-c3cccs3)s1)c1c(C)cc(C)n1[B-]2(F)F | > 4 | > 100 | > 400 |  |  |
| CC1=C(I)C(C)=[N+]2C1=C(c1cccs1)c1c(C)c(I)c(C)n1[B-]2(F)F | > 30 | 14 | > 400 | Active | Active |
| COc1ccc(C2=C3C(C)=C(I)C(C)=[N+]3[B-](F)(F)n3c(C)c(I)c(C)c32)cc1OC | > 53 | 7.5 | > 400 | Active | Active |
| CC1=C(I)C(C)=[N+]2C1=C(c1cc(C(C)(C)C)cc(C(C)(C)C)c1)c1c(C)c(I)c(C)n1[B-]2(F)F | > 2 | > 200 | > 400 |  |  |
| CC1=C(I)C(C)=[N+]2C1=C(c1ccc(-c3ccc(Br)s3)s1)c1c(C)c(I)c(C)n1[B-]2(F)F | 2.3 | 3.5 | 8 | Active | Active |
| CC1=C(I)C(C)=[N+]2C1=C(c1ccc(Br)s1)c1c(C)c(I)c(C)n1[B-]2(F)F | > 2 | > 200 | > 400 |  |  |
| CC1=CC(C)=[N+]2C1=C(c1cccs1)c1c(C)cc(C)n1[B-]2(F)F | > 3 | > 100 | > 300 |  |  |
| COC(=O)c1ccc(C2=C3C(C)=C(I)C(C)=[N+]3[B-](F)(F)n3c(C)c(I)c(C)c32)cc1 | > 2 | > 200 | > 400 |  |  |
